SKN-1 inh: inhibitors of C. elegans SKN-1. C. elegans VP596 Pgst-4::GFP/RFP ratio, acrylamide-induced, 24 h. inhibition, % at 21.8 µM. 360,000 compounds, 0.49% hits;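 active means interference check ratio from 0.5 to 1.5 plus GFP to RFP signal ratio inhibition reaching or exceeding a fixed threshold, cut at about 30% in these data, passing the limit was not always enough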
GRK2 inh: inhibitors of human GRK2 displacing RNA aptamer | bead flow cytometry, FAM-aptamer displacement from GRK2 | inhibition of aptamer binding, % at 10 µM | 330,000 compounds, 0.59% hits | AID 488847;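 active means inhibition of aptamer binding above 40%, roughly 3 SD of noise, on plates passing a quality check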;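 further: median bead fluorescence of bound FAM aptamer so fluorescent compounds give negative values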
Rce1 inh: blocks yeast Ras-converting enzyme | yeast membranes, quenched prenylated peptide cleavage fluorescence | calls only | 290,000 compounds, 0.27% hits | AID 2563;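 active means fall in fluorescence gain of 50% or more versus controls, with final raw signal at or below 3038400; inconclusive means same 50% fall but final raw signal above 3038400; inactive means fall in fluorescence gain under 50%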;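 further: plate controls were neutral control wells for no effect and wells lacking membranes for full effect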
Rin1 Abl inh: inhibitors of human Rin1-Abl protein interaction. P00519+Q13671. TR-FRET Rin1/Abl binding, biochemical. inhibition, % at 7.35 µM. 360,000 compounds, 0.4% hits; in the data active means inhibition above about 5%, passing the limit was not always enough
T cell HTS: T cell immune modulation candidate; 2C CD8+ T cell-vesicle binding, flow cytometry; hits give low values; response (vesicle binding), % at 7 µM; 330,000 compounds, 0.068% hits;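 active means response, share of CD8 T cells binding vesicles, and their 90th percentile fluorescence all below set limits, cut at about 80% in these data, passing the limit was not always enough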;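 further: values below 100% mean blocked vesicle binding to the CD8+ T cells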
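Material: 2C TCR transgenic mouse naive CD8+ T cells, MACS-purified. Also added: QL9-charged Drosophila Ld/ICAM-1/B7-1 vesicles. Timing: binding 1.5 h at 37 °C. Measured by: high-throughput flow cytometry with anti-B7-1 and anti-CD8 staining. Read-out: percent CD8+ FL2 mean versus row control. Controls: Unloaded micro-vesicles (low), QL9 vesicles with 0.7% DMSO (high).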
Myeloid diff 2: compounds promoting myeloid differentiation; ER-HoxA9 myeloid progenitors, lysozyme-GFP differentiation, flow cytometry; calls only at 10 µM; 360,000 compounds, 1% hits;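 active means normalized GFP-positive differentiation at or above the plate's own cutoff, the solvent-only control mean plus 3 SD; inconclusive means no clear call, values can overlap the other calls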;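 further: cells exposed to compound for four days before flow analysis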
Rin1 Abl conf: Rin1-Abl interaction inhibition confirmation; shares compounds with Rin1 Abl inh; TR-FRET Rin1-Abl binding, purified proteins; inhibition, % at 7.35 µM; 1,300 compounds, 49% hits; AID 602124
GFP quench: quenches GFP fluorescence, counter-screen for Rin1-Abl inhibitors; shares compounds with Rin1 Abl inh; inhibitors/quenchers counterscreen; inhibition, % at 6.75 µM; 1,300 compounds, 8.5% hits;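 further: ABL1-eGFP fusion protein alone without its partner RIN1-SBP; 0% = protein with vehicle and 100% = wells lacking protein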
GFP quench DR: counter-screen for Rin1-Abl inhibitors: GFP quenchers, dose response. shares compounds with Rin1 Abl inh. GFP fluorescence interference/quenching counterscreen. IC50, µM. 230 tested, under 10 active; call rule not given here;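 further: ABL1-eGFP fusion protein alone without its RIN1 binding partner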
Numbers without * were called inactive; i = inactive; ? = inconclusive; / = no result shown; + = active, no number. Rows were chosen to be rich in hits. Some 2.6% of all compounds tested hit in one or more screens of this group. Unless noted, no stated cut-off is given here; in the data, active means inhibition above about 6.5%; inactive means the rest.

SMILES	SKN-1 inh	GRK2 inh	Rce1 inh	Rin1 Abl inh	T cell HTS	Myeloid diff 2	Rin1 Abl conf	GFP quench	others
O=C(N1CCCCCC1)N1CCN(S(=O)(=O)c2cccc([N+](=O)[O-])c2)CC1	-6.4	8.0	i	3.5	346.7	?	/	/
COc1ccc(CC(=O)Oc2ccc(C)cc2Br)cc1OC	-19.1	0.0	i	40.9*	181.0	i	51.2*	-1.7	GFP quench DR=>67.6
Cc1occc1C(=O)NCc1nc(-c2ccccc2)no1	0.4	0.0	i	3.3	449.1	i	/	/
CC1(C)Cc2nc3nc(SCC(=O)NCCc4ccccc4)n(-c4ccccc4)c(=O)c3cc2CO1	0.2	2.0	i	8.2*	602.2	i	6.0	2.3
O=C(COC(=O)c1ccc(Cl)c(S(=O)(=O)N2CCCCC2)c1)NCCc1ccccc1	0.8	/	/	0.9	/	i	/	/
Cc1cccc(NC(=O)NCc2ccc3c(c2)cc(C)n3C)c1	48.8*	31.0	i	7.8*	632.3	i	-19.9	-1.1
O=C(Cc1ccccc1)Nc1nnc(-c2cccs2)s1	1.0	0.0	i	9.4*	389.5	i	5.3	0.4
CCN=C1S/C(=C\c2ccc(N3CCOCC3)cc2C)C(=O)N1CC	6.4	0.0	i	-1.9	296.7	i	/	/
COc1ccc(NS(=O)(=O)c2cc([N+](=O)[O-])ccc2NN=Cc2ccccc2OCC(=O)O)cc1	2.9	4.0	/	-3.3	254.5	i	/	/
NC(=O)c1nsc(C(=O)N(c2ccccc2)C(C(=O)NCC2CCCO2)c2ccc3ncccc3c2)c1N (centres undefined)	5.6	6.0	/	2.3	251.2	i	/	/
COc1cc(NC(=O)CN(c2ccc(C)cc2)S(=O)(=O)c2c(C)noc2C)cc(OC)c1	12.0	0.0	i	2.5	300.7	i	/	/
O=C(COc1ccccc1)NNC(=O)c1cc2ccccc2oc1=O	-16.5	1.0	i	2.2	345.9	i	/	/
N#CCCN(C(=O)COC(=O)CCc1c[nH]c2ccccc12)c1ccc(F)cc1	8.3	0.0	i	-0.2	246.9	i	/	/
Cc1ccc(-c2nn3c(-c4ccco4)nnc3c3ccccc23)cc1S(=O)(=O)NCC1CCCO1 (centres undefined)	-3.4	0.0	i	10.5*	466.1	i	26.9*	1.5	GFP quench DR=>67.5
CC1NC(=O)NC1CCCCCC(=O)Nc1ccc(F)cc1 (centres undefined)	-4.1	0.0	i	84.2*	266.2	i	98.2*	0.0	GFP quench DR=>67.5
Cc1c(NC(=O)c2ccc(N(C)S(=O)(=O)c3ccccc3)cc2)c(=O)n(-c2ccccc2)n1C	0.0	1.0	i	9.8*	299.5	i	0.8	-1.9
O=C1C(=O)c2cccnc2-c2ncccc21	-2.4	/	/	50.3*	/	?	48.7*	0.8	GFP quench DR=>67.5
CC(=O)NCC1(c2ccccc2)CCN(CCCC(=O)c2ccc(F)cc2)CC1	12.0	/	/	14.3*	/	i	14.8*	-1.1
C[C@H](CO)N1C[C@H](C)[C@H](CN(C)S(=O)(=O)c2ccc3c(c2)OCCCO3)OCc2cnnn2CCCC1=O	-4.9	/	/	1.7	/	i	/	/
N=C(N)c1ccc(N=Nc2c(O)ccc3c2[nH]c2ccccc23)cc1	-1.0	/	/	21.9*	/	i	23.8*	20.2*
CCNC(=O)C1CCCN(C(=O)C(c2ccccc2)c2ccccc2)CC1 (centres undefined)	25.1	/	/	1.4	/	i	/	/
O=C(O)C1CCCCC1C(=O)NCCCn1ccnc1 (centres undefined)	0.9	1.0	i	-3.1	364.6	i	/	/
COc1ccc(NC(=O)C2Cc3c(-c4cccc(C(C)=O)c4)ccnc3O2)cn1 (centres undefined)	-0.9	/	/	-3.2	/	?	/	/
CN1CCN(c2ccc(CNC(=O)C3Cc4c(-c5ccccc5)ccnc4O3)cc2)CC1 (centres undefined)	1.2	/	/	8.1*	/	i	4.9	-1.4
O=C1CC=Nc2ccc([N+](=O)[O-])cc21	8.5	/	/	14.5*	/	i	-1.8	-0.9
SMILES	SKN-1 inh	GRK2 inh	Rce1 inh	Rin1 Abl inh	T cell HTS	Myeloid diff 2	Rin1 Abl conf	GFP quench	others
COc1cccc(CN2CCNC(=O)C2CC(=O)NCCc2ccccn2)c1 (centres undefined)	15.6	3.0	i	2.1	364.4	i	/	/
Cc1[nH]c(=O)[nH]c1C(=O)CCCCC(=O)O	11.3	1.0	i	88.6*	284.6	i	97.7*	0.3	GFP quench DR=>67.6
O=C(CNC(=O)C1CCCCC1)OCC(=O)c1ccc(Br)cc1	-6.9	/	i	-0.4	/	i	/	/
CCOC(=O)c1ccc(NC(=O)CSc2nc3cccnc3n2C)cc1	3.8	2.0	i	9.9*	215.3	i	5.9	-0.8
COc1cc(Cl)c(C)cc1NC(=O)CSc1nnc(CCC(=O)O)c(=O)[nH]1	7.6	0.0	i	1.6	470.5	i	/	/
O=C(NN=c1c(=O)c2ccccc2c1=O)c1ccccc1	11.0	2.0	i	23.4*	202.1	i	29.4*	-0.1	GFP quench DR=>67.6
Cc1ccccc1/C=N/Nc1nc2ccccc2[nH]1	0.0	0.0	i	1.7	376.1	i	/	/
COc1ccc(C(C(=O)NC2CCCCC2)N(C(=O)c2snc(C(N)=O)c2N)c2ccc(OC)cc2OC)cc1 (centres undefined)	9.9	1.0	+	18.3*	276.4	i	14.8*	0.3
Cc1c(NC(=O)CSc2ncccn2)c(=O)n(-c2ccccc2)n1C	-10.8	1.0	i	5.4*	279.8	i	2.1	-1.1
CC(=O)Nc1ccc(OCC(O)Cn2c3ccccc3c3ccccc32)c(C)c1 (centres undefined)	2.8	1.0	i	3.4	284.8	i	/	/
COCCNc1nc2c(-c3cccc(C(F)(F)F)c3)nnn2c2ccccc12	18.9	0.0	i	-3.3	215.6	i	/	/
Cc1cccc(C)c1NC(=O)CN(C1CCCCC1)S(C)(=O)=O	15.2	1.0	i	0.8	303.2	i	/	/
O=C(C1=COCCO1)N(Cc1nnc(-c2ccccc2Cl)o1)C1CC1	-6.3	1.0	/	8.2*	328.1	i	-0.5	0.7
COCCN(C(=O)c1cc2c(s1)CCCCC2)c1c(N)n(CC(C)C)c(=O)[nH]c1=O	9.7	0.0	/	-0.2	496.8	i	/	/
CCOc1ccc(CN(C)C(=O)c2ccc(NC(=O)CC3SC(N4CCCC4)=NC3=O)cc2)cc1 (centres undefined)	-16.0	4.0	i	10.4*	513.5	?	5.0	-2.1
O=C(NCC[C@H]1CC[C@H](NS(=O)(=O)c2ccc(F)cc2)[C@@H](CO)O1)c1ccc2c(c1)OCO2	9.4	/	/	/	/	i	/	/
CCOc1ccc(CCNC(=O)CN2C(=O)CCSc3ccccc32)cc1	9.8	2.0	i	10.6*	212.1	i	1.4	0.4
CCNC(=O)C1(C)CCN(Cc2cccc(C(F)(F)F)c2)C1 (centres undefined)	2.1	/	/	-2.4	/	i	/	/
CCOC(=O)c1c(NC(=S)N2CCOCC2)sc(C)c1C	9.4	1.0	i	2.9	349.1	i	/	/
Cc1cc(=O)oc2c(C)c(OCC(=O)N3CCN(c4ccccc4)CC3)ccc12	-5.7	2.0	i	-4.1	178.6	i	/	/
CN(C(=O)COC(=O)/C=C/c1cn(-c2ccccc2)nc1-c1ccc2c(c1)OCCO2)C1CCS(=O)(=O)C1 (centres undefined)	9.2	1.0	i	-7.5	278.2	i	/	/
